# An excerpt weighted towards active compounds, which were near 4% of everything screened.
# KCNK3 block: human KCNK3 channel inhibition, primary screen; O14649; CHO-KCNK3 thallium flux, FluxOR fluorescence; hits give low values; B-score at 10 µM; hit rate 0.84% among 340,000;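 active means B-score under library mean minus 4 SD, starting fluorescence ratio at most library mean plus 5 SD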;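 further: more negative B-score means stronger inhibition of thallium flux through KCNK3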
# Target sequence (O14649 whole entry, looked up): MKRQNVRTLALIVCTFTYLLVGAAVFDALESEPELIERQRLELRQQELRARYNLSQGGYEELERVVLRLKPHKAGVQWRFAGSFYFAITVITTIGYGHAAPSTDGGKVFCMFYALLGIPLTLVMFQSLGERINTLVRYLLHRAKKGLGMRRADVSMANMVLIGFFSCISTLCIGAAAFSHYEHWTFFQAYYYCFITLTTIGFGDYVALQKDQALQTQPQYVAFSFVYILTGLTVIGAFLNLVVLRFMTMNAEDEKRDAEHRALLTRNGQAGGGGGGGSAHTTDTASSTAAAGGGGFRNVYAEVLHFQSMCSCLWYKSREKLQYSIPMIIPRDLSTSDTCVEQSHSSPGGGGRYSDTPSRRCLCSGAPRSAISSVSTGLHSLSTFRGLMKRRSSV
# KCNQ1 act: human KCNQ1 channel potentiation or activation; P51787; hit rate 0.35% among 310,000; CHO-K1 KCNQ1, thallium flux FluxOR fluorescence; hits give high values; AID 2648; B-score at 10 µM;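 active means fluorescence ratio B-score, a plate-corrected score, at least three library SD, with initial intensity B-score within 5 SD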
#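 System: Stable KCNQ1 CHO-K1 line | Incubation: 90 min dye loading and 20 min compound exposure, both at room temperature | Measure: Ratio B score | Medium: Assay buffer for compound exposure, DMSO matched across wells | Compound dosing: Single-concentration screen | Probe or stimulus: K+/Tl+ depolarizing stimulus | Measured by: Kinetic FluxOR fluorescence, 10 s baseline plus 110 s post-stimulus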
# hERG rescue: compounds protecting human hERG from proarrhythmic drug block | Q12809 | CHO-hERG, FluxOR thallium flux, dofetilide IC70 present | activation (rescue from dofetilide block), less the hit threshold, % at 10 µM | hit rate 0.51% among 310,000;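 active means activation above the mean of controls blocked by dofetilide plus 5 SD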;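 further: thallium influx through hERG after potassium depolarization seen as dye fluorescence rise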
# KCNK9 inh: inhibitors of human KCNK9 two-pore domain potassium channel; Q9NPC2; HEK293 KCNK9, FluxOR thallium flux fluorescence; hits give low values; B-score at 10 µM; hit rate 1.2% among 310,000;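 active means ratio B-score over 3 SD below the library mean, with starting fluorescence within 5 SD of its mean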;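 further: negative B-score means less thallium flux so channel inhibition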
# PHOSPHO1 inh: blocks human PHOSPHO1 phosphatase activity. recombinant PHOSPHO1, absorbance phosphatase assay. inhibition, % at 13.3 µM. hit rate 1.1% among 290,000; in the data active means inhibition above about 60%
# Target sequence (Q8TCT1 whole entry, looked up): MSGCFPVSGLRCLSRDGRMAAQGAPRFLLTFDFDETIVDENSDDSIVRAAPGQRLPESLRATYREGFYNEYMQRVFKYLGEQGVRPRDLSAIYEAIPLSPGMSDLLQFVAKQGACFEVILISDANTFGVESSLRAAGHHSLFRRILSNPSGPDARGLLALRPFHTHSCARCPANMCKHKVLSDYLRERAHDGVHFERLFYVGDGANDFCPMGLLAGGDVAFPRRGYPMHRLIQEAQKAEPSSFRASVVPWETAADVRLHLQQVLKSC
# KCNQ1 inh: blocks the human KCNQ1 potassium channel; B-score at 10 µM; CHO-K1 KCNQ1, FluxOR thallium flux fluorescence; hits give high values; hit rate 1.3% among 310,000;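 active means compounds whose thallium flux B-score, printed positive for inhibition, exceeds three library SD while starting fluorescence stays within three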;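 further: channel opened by potassium depolarization with thallium stimulus after 20 min compound exposure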
# KCNQ1 block val: human KCNQ1 channel inhibition, validation assay | shares compounds with KCNQ1 inh | KCNQ1 cell line, FluxOR thallium flux fluorescence | inhibition, % at 10 µM | hit rate 93% among 1,600 | AID 588353;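 active means primary screen active, with duplicate mean exceeding buffer control mean plus 3 SD of buffer wells, cut at about 28% in these data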;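 further: 0% = buffer control ratio and 100% = XE991 inhibitor control ratio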
# CHO KCNQ1 ctr: KCNQ1 inhibitor counter-screen hit in parental CHO cells. AID 588366. hit rate 21% among 1,600. shares compounds with KCNQ1 inh. fluorescence ratio (Tl flux) at 10 µM. parental CHO-K1, FluxOR thallium flux fluorescence ratio; hits give low values; zero means no signal rise above baseline;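 active means mean of duplicate thallium-flux fluorescence ratios in parental host cells more than 5 SD below the buffer control mean, cut at about 0.38 in these data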;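 further: ratio is peak minus minimum fluorescence divided by baseline fluorescence; actives read low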
# KCNQ1 ephys val: confirmation of human KCNQ1 potassium channel inhibitors by electrophysiology; shares compounds with KCNQ1 inh; KCNQ1-CHO cells, automated patch clamp current; calls only at 10 µM; hit rate 20% among 490; AID 624120;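 active means KCNQ1 current drop exceeding 3 SD of negative control wells, seen in both duplicate runs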;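 further: steady state current during a 2 s step from -80 to +40 mV; negative values mean current inhibition and positive values mean potentiation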
# KCNQ2 spec: rat KCNQ2 inhibition in KCNQ1 inhibitor specificity screen | shares compounds with KCNQ1 inh | hit rate 71% among 1,600 | inhibition, % at 10 µM | KCNQ2 cells, FluxOR thallium flux fluorescence;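 active means mean percent inhibition of the KCNQ2 thallium signal more than 5 SD above the buffer-only control wells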;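 further: KCNQ2 expressed in CHO cells; 0% = buffer control wells and 100% = XE-991 inhibitor control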
# KCNQ1-KCNE1 inh: selectivity of KCNQ1 inhibitors: inhibition of human KCNQ1/KCNE1 channel | shares compounds with KCNQ1 inh | KCNQ1/KCNE1 cells, FluxOR thallium flux fluorescence | inhibition, % at 10 µM | hit rate 77% among 1,600;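 active means mean percent inhibition of duplicate wells above the buffer-only control mean plus 3 SD of those controls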;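 further: 0% = buffer only wells and 100% = XE-991 inhibitor control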
# An asterisk follows results filed as active; i = inactive; . = no result shown; + = active, no number.
SMILES,KCNK3 block,KCNQ1 act,hERG rescue,KCNK9 inh,PHOSPHO1 inh,KCNQ1 inh,KCNQ1 block val,CHO KCNQ1 ctr,KCNQ2 spec,KCNQ1-KCNE1 inh,others
CC(NCC(=O)Nc1ccccc1C(=O)NC1CC1)c1cccc(Cl)c1 (stereo unspecified),i,.,.,.,.,.,.,.,.,.,
O=C1Nc2cc3c(cc2C1=O)sc1ccccc13,i,i,-14.6,i,24.4,i,.,.,.,.,
CSc1nc(Cl)c(Cc2ccc(OCC(C)C)cc2)c(N2CCOCC2)n1,i,i,-7.8,i,6.0,8*,110.5*,0.4,103.0%*,136.0%*,KCNQ1 ephys val=i
CC(C)N=C(N)N=C(N)Nc1ccc(Cl)cc1,i,.,.,.,.,.,.,.,.,.,
Cc1cc(C(=O)Nc2ccc3c(c2)CCC3)ccc1[N+](=O)[O-],i,i,-9.0,i,.,i,.,.,.,.,
C=CCOC(=O)C1=C(C)NC(C)=C(C(=O)OCC=C)C1/C=C/c1ccccc1,-10.6*,i,-19.6,i,-17.1,12*,135.0*,0.387,101.0%*,126.5%*,KCNQ1 ephys val=i
CCOC(=O)c1ccc(NC(=O)Cc2coc3cc4c(cc23)CCC4)cc1,i,i,-5.9,i,-9.8,6*,115.5*,0.44,82.3%*,116.0%*,KCNQ1 ephys val=i
CCOc1ccccc1NC(=S)N(CCN(C)C)C(C)c1ccncc1 (stereo unspecified),i,i,-6.2,i,13.9,i,.,.,.,.,
Cc1ccc(-c2n[nH]c(=S)n2/N=C/c2ccc(C)o2)cc1,i,i,-6.2,i,32.2,6*,0.0,0.52,i,i,
O=C(NCc1ccccc1C(F)(F)F)C1CC(c2cccc(F)c2)=NO1 (stereo unspecified),i,i,-5.0,i,17.7,i,.,.,.,.,
CC(C)N1CC=C2C(C#N)=C(N)C(C#N)(C#N)C(c3ccccc3)C2C1 (stereo unspecified),i,i,-19.9,i,17.3,i,.,.,.,.,
CC(=O)c1ccc(NC(=S)Nc2ccc(Br)c(Cl)c2)cc1,i,i,-29.4,i,-15.8,6*,61.0*,0.454,i,i,
FC(F)(F)c1cccc(CNC(=S)Nc2ccccc2)c1,i,i,-12.6,i,61.8*,8*,46.0*,0.491,82.0%*,i,
Cc1ccc(C2=CSC3=NCCN23)cc1,i,i,-12.6,i,.,i,.,.,.,.,
CCO[C@H]1OC(C(=O)N2CCN(C)CC2)=C[C@@H](C)[C@@H]1CCCO,i,i,-6.4,i,34.6,i,.,.,.,.,
Cn1ncc2c(N3CCC(Cc4ccccc4)CC3)ncnc21,i,i,-13.1,i,34.9,i,.,.,.,.,
CC(C)c1ccc(NC(=O)c2cc(S(=O)(=O)NCC3COc4ccccc4O3)ccc2F)cc1 (stereo unspecified),i,i,-5.8,i,-12.2,7*,95.0*,0.466,116.3%*,159.0%*,KCNQ1 ephys val=i
CCOC(=O)c1ccc(NC(=O)COc2ccc(CNCCO)cc2OCC)cc1,i,i,-6.5,i,4.1,i,.,.,.,.,
O=C(CSc1nc2c(c(=O)n1-c1ccc(F)cc1)SCC2)Nc1ccc2c(c1)OCO2,i,i,-6.7,i,.,i,.,.,.,.,
N#Cc1ccc(-c2nc3ccc(Br)cc3c(=O)n2O)cc1,i,i,1.0,i,.,i,.,.,.,.,
CCCCSc1ccc2nc(-c3ccc(C#N)cc3)cn2c1,i,i,-12.8,i,19.1,7*,104.5*,0.561,66.7%*,92.5%*,KCNQ1 ephys val=+
Cc1nn(CC2CC2)c(=O)n1-c1cccc(Cl)c1,i,i,-11.4,i,-4.1,i,.,.,.,.,
Cc1cccc(-c2c3c(=O)n(C)c(=O)n(C)c3cn2-c2ccc(O)cc2)c1,i,i,-15.4,i,.,6*,76.0*,0.493,i,95.5%*,
CC(C)(Cc1ccc(O)cc1)NC(=O)SCc1ccccc1,i,i,-10.3,i,-24.6,7*,50.0*,0.504,i,78.5%*,
CCCOc1ccc(C(=O)Nc2nc(C)c(Cc3ccc4c(c3)OCO4)s2)cc1,i,i,-6.3,i,-7.4,i,.,.,.,.,
SMILES,KCNK3 block,KCNQ1 act,hERG rescue,KCNK9 inh,PHOSPHO1 inh,KCNQ1 inh,KCNQ1 block val,CHO KCNQ1 ctr,KCNQ2 spec,KCNQ1-KCNE1 inh,others
Fc1cc(Br)ccc1COc1ccc(-c2nnco2)cc1,i,i,-11.2,i,46.6,i,.,.,.,.,
O=C(CCCc1c[nH]c2ccccc12)NCC1COc2ccccc2O1 (stereo unspecified),i,i,-9.5,i,-27.9,10*,62.5*,0.445,74.0%*,78.5%*,
CC1CCN(S(=O)(=O)c2nnc(NC(=O)c3cccc(Cl)c3)s2)CC1,i,i,-5.9,i,33.4,9*,31.5*,0.506,i,i,
Cc1onc(-c2ccccc2Cl)c1C(=O)Nc1nnc(-c2ccc(F)cc2)s1,i,i,-7.9,i,2.1,i,.,.,.,.,
Cc1ccc(OCC(=O)Nc2cccc(S(=O)(=O)N3CCCCCC3)c2)cc1C,i,i,-12.6,i,.,7*,95.5*,0.538,98.7%*,65.0%*,KCNQ1 ephys val=i
COC(=O)c1sc(NC(=O)c2cc(-c3ccccc3)nc3ccccc23)c(C#N)c1C,i,i,-27.2,i,96.2*,6*,50.0*,0.537,65.7%*,55.5%*,
Cc1ccc(S(=O)(=O)Nc2nc(-c3ccccc3)cs2)cc1,i,i,-11.4,i,19.2,i,.,.,.,.,
CCCN(CC(=O)Nc1ccccc1C)CC(=O)Nc1ccc(Br)cc1F,i,i,-2.5,i,26.5,i,.,.,.,.,

# Screening results: PubChem, several laboratories
